Holding throughout (format): functional, cell-based
Series [1] deals with ATP-dependent translocase ABCB1 (Homo sapiens, UniProt P08183). The experiment in a line: TP_TRANSPORTER: drug resistance (vincristine) in MDR KB/V cells. The procedure, abridged:
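Fold reversal in KB/V cells from MTT vincristine IC50s measured with and without the reversing agent (5 or 10 μM). The ratio is defined as the vincristine IC50 […].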

Series [2] relates to KB 3-1. The series can be described thus: inhibitory concentration against human MDR KB/V cell line in presence of compound verapamil at 10 uM. The method in brief: (§1)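 Vincristine cytotoxicity in P-gp-overexpressing MDR KB/V cells, alone or with a reversing agent at the stated level (5 or 10 μM). MTT colorimetric assay in 96-well plates measured cell survival. IC50 is the vincristine concentration (nM) that inhibited cell growth by 50%.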

Series [3] relates to KB 3-1. The experiment in a line: inhibitory concentration against human MDR KB/V cell line in presence of compound Taxinine at 10 uM. The procedure, abridged:
as §1

Series [4] concerns KB 3-1. The experiment in a line: inhibitory concentration against human MDR KB/V cell line in presence of compound 9 at 10 uM. The procedure, abridged:
as §1

For series [5], the system named is KB 3-1. The series can be described thus: inhibitory concentration against human MDR KB/V cell line in presence of compound 9 at 5 uM. The procedure, abridged:
as §1

In series [6] the test system is KB 3-1. The series can be described thus: inhibitory concentration against human MDR KB/V cell line in presence of compound 8 at 5 uM. The procedure, abridged: as §1
In series [7] the test system is KB 3-1. The series can be described thus: inhibitory concentration against human MDR KB/V cell line in presence of compound 8 at 10 uM. The procedure, abridged:
as §1

Series [8] has as its system KB 3-1. The experiment in a line: inhibitory concentration against human MDR KB/V cell line in presence of compound 10 at 10 uM. The procedure, abridged:
as §1

In series [9] the test system is KB 3-1. The series can be described thus: inhibitory concentration against human MDR KB/V cell line in presence of compound 10 at 5 uM. The method in brief: as §1
Series [10] has as its system KB 3-1. The series can be described thus: inhibitory concentration against human MDR KB/V cell line. The method in brief: as §1

Sequence of ATP-dependent translocase ABCB1 (P08183 whole entry): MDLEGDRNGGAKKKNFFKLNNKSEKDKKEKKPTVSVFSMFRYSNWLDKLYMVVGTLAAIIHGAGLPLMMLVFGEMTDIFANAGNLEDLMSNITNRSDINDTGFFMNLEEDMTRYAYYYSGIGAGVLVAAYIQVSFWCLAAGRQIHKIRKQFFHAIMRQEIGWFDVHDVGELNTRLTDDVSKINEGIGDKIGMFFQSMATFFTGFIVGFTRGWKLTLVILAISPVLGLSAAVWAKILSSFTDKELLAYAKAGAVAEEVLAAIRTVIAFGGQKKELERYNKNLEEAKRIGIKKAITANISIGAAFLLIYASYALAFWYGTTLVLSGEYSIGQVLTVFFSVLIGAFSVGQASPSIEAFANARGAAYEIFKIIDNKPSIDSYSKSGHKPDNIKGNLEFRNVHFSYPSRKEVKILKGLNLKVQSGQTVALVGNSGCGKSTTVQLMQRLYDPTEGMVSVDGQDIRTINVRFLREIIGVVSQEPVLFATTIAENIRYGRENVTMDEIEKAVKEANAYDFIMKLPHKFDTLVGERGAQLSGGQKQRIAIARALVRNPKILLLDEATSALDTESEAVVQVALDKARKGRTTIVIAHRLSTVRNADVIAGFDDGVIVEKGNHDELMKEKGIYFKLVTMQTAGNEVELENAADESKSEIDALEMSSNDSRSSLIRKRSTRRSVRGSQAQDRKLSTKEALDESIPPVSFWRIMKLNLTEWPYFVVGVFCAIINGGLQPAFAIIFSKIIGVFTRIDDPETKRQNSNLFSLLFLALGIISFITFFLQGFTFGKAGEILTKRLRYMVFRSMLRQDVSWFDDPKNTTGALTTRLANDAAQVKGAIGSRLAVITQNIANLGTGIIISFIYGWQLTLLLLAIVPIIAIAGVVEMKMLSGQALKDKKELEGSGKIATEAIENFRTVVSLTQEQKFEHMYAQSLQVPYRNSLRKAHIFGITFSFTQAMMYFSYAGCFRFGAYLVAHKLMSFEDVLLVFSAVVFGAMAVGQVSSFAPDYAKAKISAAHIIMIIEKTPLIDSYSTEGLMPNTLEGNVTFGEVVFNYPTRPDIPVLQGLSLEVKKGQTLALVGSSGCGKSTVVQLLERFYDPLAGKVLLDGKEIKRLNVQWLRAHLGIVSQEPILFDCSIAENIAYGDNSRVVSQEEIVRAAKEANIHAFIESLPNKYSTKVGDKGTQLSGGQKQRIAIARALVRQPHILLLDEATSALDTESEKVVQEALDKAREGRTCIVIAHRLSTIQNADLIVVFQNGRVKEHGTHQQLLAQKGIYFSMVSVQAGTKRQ

Consider `C=C1[C@@H](OC(=O)CCc2ccccc2)CC[C@@]2(C)C[C@H](OC(C)=O)C3=C(C)C(=O)C[C@@H]([C@@H](OC(C)=O)[C@H]12)C3(C)C`, for which the Activity result in series [1] was “inhibitor [+]”.
Usually IC50 stands for the concentration at which inhibition is half-maximal. In the case of `CC[C@]1(O)CC2CN(CCc3c([nH]c4ccccc34)[C@@](C(=O)OC)(c3cc4c(cc3OC)N(C=O)C3C45CCN4CC=C[C@@](CC)(C(OC(C)=O)[C@]3(O)C(=O)OC)[C@H]45)C2)C1.COc1ccc(CCN(C)CCCC(C#N)(c2ccc(OC)c(OC)c2)C(C)C)cc1OC` (stereo not given in full), the half-inhibitory concentration (IC50) in the series with KB 3-1 [2] amounted to 18.1 nM.
As for `C=C1C2[C@H](C(C)=O)[C@@H]3CCC(=O)C(C)=C([C@@H](C(C)=O)[C@H](C(C)=O)[C@]2(C)CC[C@@H]1OC(=O)/C=C/c1ccccc1)C3(C)C.CC[C@]1(O)CC2CN(CCc3c([nH]c4ccccc34)[C@@](C(=O)OC)(c3cc4c(cc3OC)N(C=O)C3C45CCN4CC=C[C@@](CC)(C(OC(C)=O)[C@]3(O)C(=O)OC)[C@H]45)C2)C1` (stereo not given in full), in the series with KB 3-1 [3], the IC50 came to 124 nM.
On to `C=C1[C@@H](OC(=O)CCc2ccccc2)CC[C@@]2(C)C[C@H](OC(C)=O)C3=C(C)C(=O)C[C@@H]([C@@H](OC(C)=O)[C@H]12)C3(C)C.CC[C@]1(O)CC2CN(CCc3c([nH]c4ccccc34)[C@@](C(=O)OC)(c3cc4c(cc3OC)N(C=O)C3C45CCN4CC=C[C@@](CC)(C(OC(C)=O)[C@]3(O)C(=O)OC)[C@H]45)C2)C1` (stereo not given in full), for which the figures for the IC50 in the series on KB 3-1 [4] and in the series with KB 3-1 [5] were 2.8 nM and 19.4 nM, respectively.
Consider `C=C1[C@@H](OC(=O)Cc2ccccc2)CC[C@@]2(C)C[C@H](OC(C)=O)C3=C(C)C(=O)C[C@@H]([C@@H](OC(C)=O)[C@H]12)C3(C)C.CC[C@]1(O)CC2CN(CCc3c([nH]c4ccccc34)[C@@](C(=O)OC)(c3cc4c(cc3OC)N(C=O)C3C45CCN4CC=C[C@@](CC)(C(OC(C)=O)[C@]3(O)C(=O)OC)[C@H]45)C2)C1` (stereo not given in full), for which the half-inhibitory concentration (IC50) stood at 218 nM with KB 3-1 [6] and 7.3 nM in the series with KB 3-1 [7].
Turning to `C=C1[C@@H](OC(=O)Cc2cc(OC)ccc2OC)CC[C@@]2(C)C[C@H](OC(C)=O)C3=C(C)C(=O)C[C@@H]([C@@H](OC(C)=O)[C@H]12)C3(C)C.CC[C@]1(O)CC2CN(CCc3c([nH]c4ccccc34)[C@@](C(=O)OC)(c3cc4c(cc3OC)N(C=O)C3C45CCN4CC=C[C@@](CC)(C(OC(C)=O)[C@]3(O)C(=O)OC)[C@H]45)C2)C1` (stereo not given in full), the IC50 in the series on KB 3-1 [8] worked out at 8.93 nM; in the series with KB 3-1 [9], 325 nM.
In the series with KB 3-1 [10], `CC[C@]1(O)C[C@H]2CN(CCc3c([nH]c4ccccc34)[C@@](C(=O)OC)(c3cc4c(cc3OC)N(C=O)[C@H]3[C@@](O)(C(=O)OC)[C@H](OC(C)=O)[C@]5(CC)C=CCN6CC[C@]43[C@@H]65)C2)C1` [VINCRISTINE] yielded a 50% inhibitory concentration (IC50) of 1230 nM.
